Assay [1] has as its system Rattus norvegicus. The assay can be described thus: Antihypertensive activity in spontaneously hypertensive rats tested at 100 mg/kg po/day for 2 days. Type of assay: functional, organism-based. Also noted: dose 100 mg/kg. The essentials:
(§1)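 Male 16-week-old Okamoto SHR (mean arterial pressure about 170 mmHg), 1-3 rats per compound. Given by gavage in 2% preboiled starch (50 mg/mL), 100 mg/kg or less, with 0.9% NaCl load (25 mL/kg). Second dose without saline 24 h later. Mean arterial pressure measured 28 h after first dose. Active if ≤116 mmHg in one rat or mean ≤122 mmHg in two.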

The target in assay [2] is T1, Thromboxane-A synthase (Rattus norvegicus) (UniProt P49430).
T1 sequence (whole entry): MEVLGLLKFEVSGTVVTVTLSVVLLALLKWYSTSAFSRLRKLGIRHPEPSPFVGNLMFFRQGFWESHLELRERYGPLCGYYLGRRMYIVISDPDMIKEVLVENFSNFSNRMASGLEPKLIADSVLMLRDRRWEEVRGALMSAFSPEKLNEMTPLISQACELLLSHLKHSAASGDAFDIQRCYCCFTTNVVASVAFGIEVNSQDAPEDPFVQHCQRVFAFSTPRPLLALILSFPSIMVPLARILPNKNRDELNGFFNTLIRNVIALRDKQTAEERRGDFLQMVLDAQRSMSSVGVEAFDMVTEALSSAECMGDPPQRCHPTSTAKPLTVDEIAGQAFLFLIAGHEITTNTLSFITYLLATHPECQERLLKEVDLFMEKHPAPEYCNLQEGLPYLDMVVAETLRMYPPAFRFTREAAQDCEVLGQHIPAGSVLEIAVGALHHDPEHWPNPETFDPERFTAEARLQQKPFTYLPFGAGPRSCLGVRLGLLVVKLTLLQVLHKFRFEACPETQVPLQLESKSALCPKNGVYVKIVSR
The assay can be described thus: Inhibitory activity for thromboxane synthetase determined by TXB2 levels in platelets from spontaneously hypertensive rats. The conditions noted are these: concentration not given here. Also on record: concentration or dose not given beside the values. The essentials:
(§2)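 Washed SHR platelets in oxygenated Krebs phosphate buffer, pH 7.4, 4.5-6.0 × 10^4/μL, incubated with vehicle or drug for 10 min at 37 °C. Stopped with ice and citric acid. Supernatant TXB2 measured by RIA; TXB2 in boiled controls subtracted; % inhibition calculated. IC50 read graphically from % inhibition vs log concentration; single-point screen at 10^-4 M.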

The target of assay [3] is T2, Thromboxane-A synthase (Rattus norvegicus, UniProt P49430).
T2 sequence (P49430 whole entry): T1 sequence (whole entry)
The assay can be described thus: compound was tested for inhibitory activity against thromboxane synthetase,. The essentials:
as §2

Assay [4] deals with Rattus norvegicus. The assay can be described thus: Antihypertensive activity in spontaneously hypertensive rats at 100 mg/kg po/day for 2 days. Type of assay: functional, organism-based. Also noted: dose 100 mg/kg. The essentials:
as §1

Assay [5] concerns the target T2, Thromboxane-A synthase. The experiment in a line: Compound was tested for inhibitory activity against thromboxane synthetase. The essentials: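 Washed SHR platelets in oxygenated Krebs phosphate buffer, pH 7.4, 4.5-6.0 × 10^4/μL, incubated with vehicle or drug for 10 min at 37 °C. Stopped with ice and citric acid. Supernatant TXB2 measured by RIA; TXB2 in boiled controls subtracted; % inhibition calculated.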

pIC50: −log10 of the molar value. The source made the active and inactive calls.

Broadly, the inhibition is the drop in the measured response relative to a control, in per cent. As a reminder, the pIC50 is −log10 of the IC50, conventionally taken in molar units. Turning to `O=C(NCCCCCn1ccnc1)c1ccc(Cl)cc1`, the result in the assay with Rattus norvegicus [1] was inactive. The compound also displayed an inhibition in assay [2] of 100%. Further, on Thromboxane-A synthase [3], the pIC50 was 5.30.

For the compound `O=C(NCCCn1ccnc1)c1cccc(C(F)(F)F)c1`, in assay [2], the inhibition was 100%. For the same compound, the result in the assay on Rattus norvegicus [4] was Active. For the same compound, the pIC50 against Thromboxane-A synthase [5] was 5.40.

In the case of `CSc1ccc(C(=O)NCCCn2ccnc2)cc1`, the result in the assay with Rattus norvegicus [1] was inactive. The compound also yielded an inhibition in assay [2] of 100%. The pIC50 at Thromboxane-A synthase [5] is 6.30.

Consider `O=C(NCCCn1ccnc1)c1ccc(I)cc1`, for which the result in the assay with Rattus norvegicus [1] was inactive. The inhibition in assay [2] worked out at 97%. In addition, the pIC50 against Thromboxane-A synthase [5] was 6.26.

`O=C(NCCCCCCn1ccnc1)c1ccc(Cl)cc1`: in the assay on Rattus norvegicus [1], the outcome was inactive. The compound also showed an inhibition in assay [2] of 100%. At Thromboxane-A synthase [5], the pIC50 was 6.10.

Take `O=C(NCCCCCn1ccnc1)c1ccc(C(F)(F)F)cc1`: the result with Rattus norvegicus [1] was inactive. The compound further returned an inhibition in assay [2] of 100%. In addition, on Thromboxane-A synthase [5], the pIC50 was 6.15.

`O=C(NCCCCCCCCn1ccnc1)c1ccc(Cl)cc1` came in with an inhibition in assay [2] of 100%. For the same compound, in the assay on Rattus norvegicus [4], the result was Active. On Thromboxane-A synthase [5], this compound had a pIC50 of 7.00.

On to `O=C(NCCCCn1ccnc1)c1ccc(Cl)cc1`, for which the result with Rattus norvegicus [1] was inactive. For the same compound, in assay [2], the inhibition amounted to 95%. The negative-log IC50 (pIC50) against Thromboxane-A synthase [5] is 5.30.

In assay [2], `O=C(NCCCn1ccnc1)c1ccc(Cl)cc1` displayed an inhibition of 95%. Besides, in the assay on Rattus norvegicus [4], the result was Active.

In assay [2], `O=C(/C=C/c1ccc(Cl)cc1)NCCCn1ccnc1` came in with an inhibition of 98%. Moreover, in the assay with Rattus norvegicus [4], the outcome was Active.

`O=C(NCCCn1ccnc1)c1cccc(Cl)c1`: the inhibition in assay [2] amounted to 75%. For the same compound, the result with Rattus norvegicus [4] was Active.

`Cc1cn(CCCNC(=O)c2ccc(C(F)(F)F)cc2)cn1` yielded an inhibition in assay [2] of 92%. Further, the result in the assay with Rattus norvegicus [4] was Active.

As for `Cc1cn(CCCNC(=O)c2ccc(Cl)cc2)cn1`, in assay [2], the inhibition was found to be 93%. In the assay on Rattus norvegicus [4], the result was Active.

In turn, `Cc1cn(CCCNC(=O)c2ccc(Cl)c(Cl)c2)cn1` registered an inhibition in assay [2] of 90%. In the assay with Rattus norvegicus [4], the result was Active.

For the origin of these results see ChEMBL document CHEMBL1123157, “Thromboxane synthetase inhibitors and antihypertensive agents. 1. N-[(1H-imidazol-1-yl)alkyl]aryl amides and N-[(1H-1,2,4-triazol-1-yl)alkyl]aryl amides” (J Med Chem, 1986).
